Measured values: ChEMBL document CHEMBL3352307, “Bioactive anthraquinone derivatives from the mangrove-derived fungus Stemphylium sp. 33231” (J Nat Prod, 2014)
Converted amounts (≈) assume the structure as drawn.

Experiments:
[1] = Cytotoxic activity against mouse B16F10 cells by MTT assay; assay type: functional, cell-based; settings: B16-F10
In short: (§1)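 MTT viability read-out on mouse melanoma B16F10 and human lung adenocarcinoma A549 lines, with epirubicin as positive control. Activity is given as IC50.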

[2] = tested on: A549; test: Cytotoxic activity against human A549 cells by MTT assay; assay type: functional, cell-based; in short: as §1
[3] = tested on: Micrococcus; test: Antimicrobial activity against Micrococcus tetragenus ATCC 13623 by broth dilution assay; assay type: functional
In short: (§2)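 Conventional broth dilution run on the seven terrestrial pathogenic bacterial strains, with ciprofloxacin as positive control.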

[4] = tested on: Escherichia coli; test: Antimicrobial activity against Escherichia coli ATCC 25922 by broth dilution assay; assay type: functional; in short: as §2
[5] = tested on: Staphylococcus; test: Antimicrobial activity against Staphylococcus albus ATCC 8799 by broth dilution assay; assay type: functional; in short: as §2
[6] = tested on: Bacillus cereus; test: Antimicrobial activity against Bacillus cereus ATCC 14579 by broth dilution assay; assay type: functional; in short: as §2
[7] = tested on: Staphylococcus aureus; test: Antimicrobial activity against Staphylococcus aureus ATCC 6538 by broth dilution assay; assay type: functional; in short: as §2
[8] = tested on: Kocuria rhizophila; test: Antimicrobial activity against Kocuria rhizophila ATCC 9341 by broth dilution assay; assay type: functional; in short: as §2
[9] = tested on: Bacillus subtilis; test: Antimicrobial activity against Bacillus subtilis ATCC 6633 by broth dilution assay; assay type: functional; in short: as §2
[10] = Micrococcus, ATCC 13623, read-out: MIC
[11] = Escherichia coli, ATCC 25922, read-out: MIC
[12] = Staphylococcus, ATCC 8799, read-out: MIC
[13] = Bacillus cereus, ATCC 14579, read-out: MIC
[14] = Staphylococcus aureus, ATCC 6538, read-out: MIC
[15] = Kocuria rhizophila, ATCC 9341, read-out: MIC
[16] = Bacillus subtilis, ATCC 6633, read-out: MIC

MIC [3, 10] [µM] | MIC [4, 11] [µM] | MIC [5, 12] [µM] | MIC [6, 13] [µM] | MIC [7, 14] [µM] | MIC [8, 15] [µM] | MIC [9, 16] [µM] | MIC [3] [µM] | MIC [5] [µM] | MIC [8] [µM] | MIC [9] [µM] | Structure (SMILES) | IC50 [1] [µM] | IC50 [2] [µM] | MIC [6] [µM] | MIC [7] [µM] | MIC [4] [µM]
> 10 | > 10 | > 10 | > 10 | > 10 | > 10 | > 10 |  |  |  |  | COc1cc(O)c2c(c1)[C@H](O)[C@@H]1[C@@H](C2=O)[C@H](O)[C@@H](O)[C@@](C)(O)[C@@H]1O [AMPELANOL] |  |  |  |  | 
> 10 | > 10 | > 10 | > 10 | > 10 | > 10 | > 10 |  |  |  |  | COc1cc(O)c2c(c1)C(=O)c1cc(C)c(OS(=O)(=O)O)cc1C2=O | > 10 | > 10 |  |  | 
> 10 | > 10 | > 10 | 7.9 (≈ 4.89 µg/mL) | > 10 | > 10 | > 10 |  |  |  |  | COc1cc(O)c2c(c1-c1c(OC)cc(O)c3c1C(=O)c1cc(C)c(O)cc1C3=O)C(=O)C1=C(C2=O)[C@H](O)[C@@H](O)[C@@](C)(O)[C@@H]1O (single isomer, unassigned; atropisomer 1) [ALTERPORRIOL A/B] |  |  |  |  | 
4.6 (≈ 1.31 µg/mL) | 4.6 (≈ 1.31 µg/mL) | > 10 | > 10 | 9.2 (≈ 2.62 µg/mL) | > 10 | > 10 |  |  |  |  | COc1cc(O)c2c(c1)C(=O)c1cc(C)c(O)cc1C2=O [MACROSPORIN] | > 10 | > 10 |  |  | 
> 10 | 7.8 (≈ 2.37 µg/mL) | > 10 | > 10 | 7.8 (≈ 2.37 µg/mL) | 7.8 (≈ 2.37 µg/mL) | 7.8 (≈ 2.37 µg/mL) |  |  |  |  | COc1cc(O)c2c(c1)C(=O)C1=C(C[C@@H](O)[C@@](C)(O)C1)C2=O [ALTERSOLANOL B] | > 10 | > 10 |  |  | 
> 10 | 7.3 (≈ 2.25 µg/mL) | > 10 | > 10 | > 10 | > 10 | > 10 |  |  |  |  | COc1cc(O)c2c(c1)[C@H](O)[C@H]1C[C@](C)(O)[C@H](O)C[C@@H]1C2=O [TETRAHYDROALTERSOLANOL B] |  |  |  |  | 
> 10 | > 10 | > 10 | > 10 | > 10 | > 10 | > 10 |  |  |  |  | COc1cc(O)c2c(c1)C(=O)c1cc(C)c(O)c(-c3c(OC)cc4c(c3O)C(=O)c3cc(O)c(C)cc3C4=O)c1C2=O [ALTERPORRIOL Q] | > 10 | > 10 |  |  | 
7.8 (≈ 2.7 µg/mL) | 3.9 (≈ 1.35 µg/mL) | 3.9 (≈ 1.35 µg/mL) | > 10 | 3.9 (≈ 1.35 µg/mL) | > 10 | 3.9 (≈ 1.35 µg/mL) |  |  |  |  | COc1cc(O)c2c(c1)C(=O)C1=C(C[C@@H](OC(C)=O)[C@@](C)(O)C1)C2=O | > 10 | > 10 |  |  | 
> 10 | > 10 | > 10 | > 10 | > 10 | > 10 | > 10 |  |  |  |  | COc1cc2c(c(O)c1-c1c(OC)cc(O)c3c1C(=O)C1=C(C[C@@H](O)[C@@](C)(O)[C@@H]1O)C3=O)C(=O)C1=C(C[C@](C)(O)[C@H](O)C1)C2=O |  |  |  |  | 
> 10 | > 10 | > 10 | 8.1 (≈ 4.59 µg/mL) | > 10 | > 10 | > 10 |  |  |  |  | COc1cc(O)c2c(c1)C(=O)c1cc(C)c(O)c(-c3c(O)c(C)cc4c3C(=O)c3c(O)cc(OC)cc3C4=O)c1C2=O | > 10 | > 10 |  |  | 
> 10 | 9.8 (≈ 3.45 µg/mL) | > 10 | > 10 | > 10 | > 10 | > 10 |  |  |  |  | COc1cc(O)c2c(c1)C(=O)[C@@]13O[C@]1(C2=O)[C@H](O)[C@@H](O)[C@@](C)(O)[C@@H]3O | > 10 | > 10 |  |  | 
> 10 | > 10 | > 10 | > 10 | > 10 | > 10 | > 10 |  |  |  |  | COc1cc(O)c2c(c1)[C@H](O)[C@@H]1[C@H](C[C@@H](O)[C@@](C)(O)[C@@H]1O)C2=O [ALTERSOLANOL L] | > 10 | > 10 |  |  | 
> 10 | > 10 | 8.9 (≈ 5.51 µg/mL) | > 10 | > 10 | > 10 | > 10 |  |  |  |  | COc1cc(O)c2c(c1)C(=O)c1cc(C)c(O)c(-c3c(OC)cc4c(c3O)C(=O)C3=C(C4=O)[C@@H](O)[C@](C)(O)[C@H](O)[C@H]3O)c1C2=O (single isomer, unassigned; atropisomer 1) [ALTERPORRIOL C] | > 10 | > 10 |  |  | 
 |  |  |  |  |  |  | > 10 | > 10 | > 10 | > 10 | COc1cc(O)c2c(c1-c1c(OC)cc(O)c3c1C(=O)c1cc(C)c(O)cc1C3=O)C(=O)C1=C(C2=O)[C@H](O)[C@@H](O)[C@@](C)(O)[C@@H]1O (single isomer, unassigned; atropisomer 2) [ALTERPORRIOL A/B] | > 10 | > 10 | > 10 | > 10 | > 10
> 10 | > 10 | > 10 | > 10 | > 10 | > 10 | > 10 |  |  |  |  | COc1cc(O)c2c(c1)C(=O)c1cc(C)c(O)c(-c3c(OC)cc(O)c4c3C(=O)C3=C(C[C@@H](O)[C@@](C)(O)[C@@H]3O)C4=O)c1C2=O | > 10 | > 10 |  |  | 
0.3 (≈ 0.0994 µg/mL) | 0.3 (≈ 0.0994 µg/mL) | 0.6 (≈ 0.199 µg/mL) | 0.6 (≈ 0.199 µg/mL) | 0.16 (≈ 0.053 µg/mL) | 0.3 (≈ 0.0994 µg/mL) | 0.6 (≈ 0.199 µg/mL) |  |  |  |  | O=C(O)c1cn(C2CC2)c2cc(N3CCNCC3)c(F)cc2c1=O [CIPROFLOXACIN] |  |  |  |  | 
> 10 | > 10 | > 10 | 8.3 (≈ 5.03 µg/mL) | > 10 | > 10 | > 10 |  |  |  |  | COc1cc2c(c(O)c1-c1c(OC)cc(O)c3c1C(=O)C1=C(C[C@@H](O)[C@@](C)(O)C1)C3=O)C(=O)C1=C(C[C@](C)(O)[C@H](O)C1)C2=O | > 10 | > 10 |  |  | 
> 10 | > 10 | > 10 | > 10 | > 10 | > 10 | > 10 |  |  |  |  | COc1cc(O)c2c(c1)[C@H](O)[C@@H]1[C@H](C[C@@H](OC(C)=O)[C@@](C)(O)[C@@H]1O)C2=O | > 10 | > 10 |  |  | 
> 10 | > 10 | > 10 | > 10 | > 10 | > 10 | 8.8 (≈ 2.82 µg/mL) |  |  |  |  | COc1cc(O)c2c(c1)C(=O)C1=C(C[C@@H](O)[C@@](C)(O)[C@@H]1O)C2=O [ALTERSOLANOL C] |  |  |  |  | 
> 10 | > 10 | > 10 | > 10 | > 10 | > 10 | > 10 |  |  |  |  | COc1cc(O)c2c(c1)[C@H](O)[C@@H]1C(=C[C@@H](O)[C@@](C)(O)[C@@H]1O)C2=O | > 10 | > 10 |  |  | 
> 10 | > 10 | > 10 | > 10 | > 10 | > 10 | > 10 |  |  |  |  | COc1cc(O)c2c(c1)C(=O)c1cc(C)c(O)c(-c3c(OC)cc(O)c4c3C(=O)c3cc(C)c(O)cc3C4=O)c1C2=O (single isomer, unassigned; atropisomer 2) |  |  |  |  | 
> 10 | > 10 | > 10 | > 10 | > 10 | > 10 | > 10 |  |  |  |  | COc1cc(O)c2c(c1-c1c(OC)cc(O)c3c1C(=O)C1=C(C[C@@H](O)[C@@](C)(O)[C@@H]1O)C3=O)C(=O)C1=C(C[C@@H](O)[C@@](C)(O)[C@@H]1O)C2=O |  |  |  |  | 

Structure (SMILES) | MIC [3, 10] [µM] | MIC [4, 11] [µM] | MIC [5, 12] [µM] | MIC [6, 13] [µM] | MIC [7, 14] [µM] | MIC [8, 15] [µM] | MIC [9, 16] [µM] | MIC [3] [µM] | MIC [5] [µM] | MIC [8] [µM] | MIC [9] [µM] | IC50 [1] [µM] | IC50 [2] [µM] | MIC [6] [µM] | MIC [7] [µM] | MIC [4] [µM]
COc1cc(O)c2c(c1)C(=O)C1=C(C2=O)[C@H](O)[C@@H](O)[C@@](C)(O)[C@@H]1O [ALTERSOLANOL A] | 8.2 (≈ 2.76 µg/mL) | 4.1 (≈ 1.38 µg/mL) | > 10 | > 10 | 2.07 (≈ 0.696 µg/mL) | > 10 | 4.1 (≈ 1.38 µg/mL) |  |  |  |  | > 10 | > 10 |  |  | 
COc1cc(O)c2c(c1-c1c(OC)cc(O)c3c1C(=O)C1=C(C3=O)[C@@H](O)[C@H](O)[C@](C)(O)[C@H]1O)C(=O)C1=C(C2=O)[C@H](O)[C@@H](O)[C@@](C)(O)[C@@H]1O (single isomer, unassigned; atropisomer 2) | > 10 | 5 (≈ 3.35 µg/mL) | > 10 |  |  |  |  |  |  |  |  |  |  | 2.5 (≈ 1.68 µg/mL) | >10 | 
COc1cc(O)c2c(c1-c1c(OC)cc(O)c3c1C(=O)C1=C(C3=O)[C@@H](O)[C@H](O)[C@](C)(O)[C@H]1O)C(=O)C1=C(C2=O)[C@H](O)[C@@H](O)[C@@](C)(O)[C@@H]1O (atropisomer, axis not shown) |  |  |  |  | 5 (≈ 3.35 µg/mL) | > 10 | > 10 |  |  |  |  | > 10 | > 10 | 10 (≈ 6.71 µg/mL) |  | 7.5 (≈ 5.03 µg/mL)
